Data as given in ChEMBL document CHEMBL4613269, “2-((4-Arylpiperazin-1-yl)methyl)benzonitrile Derivatives as Orally Available Inhibitors of Hepatitis C Virus with a Novel Mechanism of Action” (J Med Chem, 2020).
The source made the active and inactive calls. No cut-off for these calls is given here.

Tests used:
Hepatitis C virus [1] = test: Antiviral activity against HCV expressing NS5B S282T mutant by qRT-PCR analysis based by Reed-Muench method; format: functional, organism-based, Hepacivirus hominis
Procedure, shortened: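 Huh7.5 cells seeded at 3×10^4/cm², infected 24 h later with wild-type or mutant HCV stock while compound or solvent was added at the same time. Intracellular HCV RNA measured by qRT-PCR at 72 h, normalised to GAPDH, 2^-ΔCT method. EC50 by Reed & Muench from eight-step 1:5 serial dilutions, triplicate wells.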

[2] = Clearance in beagle dog at 15 mg/kg, po measured after 0.08 to 72 hrs post dose by LC-MS/MS analysis; format: ADME, organism-based, Canis lupus familiaris; details: in vivo
Procedure, shortened: (§1)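 Single dose to fasted (12 h) animals: oral gavage 15 mg/kg as suspension in 0.5% CMC-Na, or iv 5 mg/kg dissolved in citric acid buffer pH 5.0 with 2.5% DMSO. Jugular vein blood on heparin at 0.08 (iv only) to 72 h. Plasma assayed by LC-MS/MS; parameters from noncompartmental analysis.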

[3] = Cmax in beagle dog at 15 mg/kg, po measured after 0.08 to 72 hrs post dose by LC-MS/MS analysis; format: ADME, organism-based, Canis lupus familiaris; set-up: dose 15 mg/kg, route oral; details: in vivo; procedure, shortened: as §1
Hepatitis C virus [4] = test: Antiviral activity against HCV GS4.3 infected in human Huh7.5 cells assessed as […] at 0.008 to 1 uM simultaneously treated with viral infection and measured after 72 hrs by Western blot assay; format: functional, organism-based; details: Hepacivirus hominis
Hepatitis C virus [5] = test: Antiviral activity against HCV GS4.3 infected in human Huh7.5 cells assessed as […] at 0.008 to 1 uM incubated with drug for 2 hrs after viral infection and measured after 72 hrs by Western blot assay; format: functional, organism-based; details: Hepacivirus hominis
Coxsackievirus B3 = test: Antiviral activity against Coxsackievirus B3 infected in Vero cells assessed as reduction in virus-induced cytopathic effect incubated for 48 hrs by Reed-Muench method; format: functional, organism-based; details: Enterovirus B
[6] = Apparent Volume of distribution in beagle dog at 5 mg/kg, iv measured after 0.08 to 72 hrs post dose by LC-MS/MS analysis; format: ADME, organism-based, Canis lupus familiaris; details: in vivo, read-out: Vz; procedure, shortened: as §1
Hepatitis C virus [7] = test: Antiviral activity against wild type HCV by qRT-PCR analysis based by Reed-Muench method; format: functional, organism-based, Hepacivirus hominis
Procedure, shortened: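 Huh7.5 cells seeded 24 h, then infected with wild-type (or mutant) HCV with compound added at the same time. Incubated 72 h. Intracellular HCV RNA measured by qRT-PCR, 2^-ΔCt method, normalized to GAPDH. Eight-step 1:5 serial dilutions in triplicate; EC50 by Reed & Muench; three independent experiments.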

[8] = AUC (0 to 72 hrs) in Sprague-Dawley rat at 5 mg/kg, iv measured after 0.08 to 72 hrs post dose by LC-MS/MS analysis; format: ADME, organism-based; set-up: time < 72 hr, dose 5 mg/kg, route intravenous; details: in vivo; procedure, shortened: as §1
[9] = Toxicity in Kunming mouse at 250 to 1000 mg/kg dosed via single oral gavage and measured on day 7 post treatment; format: organism-based; details: in vivo
Procedure, shortened: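 Kunming mice, 4 groups of n = 6 (3 male, 3 female). Fasted from 12 h before to 1 h after dosing. Single oral gavage of 250, 500 or 1000 mg/kg suspended in 0.5% CMC-Na, or vehicle alone. Followed for 7 days: survival, body weight before and at day 7. Day-7 blood taken for AST, ALT, urea nitrogen and creatinine.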

[10] = Apparent Volume of distribution in beagle dog at 15 mg/kg, po measured after 0.08 to 72 hrs post dose by LC-MS/MS analysis; format: ADME, organism-based, Canis lupus familiaris; details: in vivo; procedure, shortened: as §1
[11] = Cytotoxicity in African green monkey Vero cells assessed as reduction in cell viability; format: cell-based; details: chlorocebus sabaeus
[12] = Selectivity index, ratio of CC50 for cytotoxicity in human Huh7.5 cells assessed as reduction in cell viability incubated for 96 hrs by MTT assay to EC50 antiviral activity against HCV J6/JFH/JC1 infected in human Huh7.5 cells assessed as reduction in viral RNA levels incubated for 72 hrs by qRT-PCR analysis; format: toxicity, cell-based; details: read-out: Ratio CC50/EC50
Procedure, shortened: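 Selectivity index = CC50/EC50. CC50: Huh7.5 cells seeded at 3×10^4/cm², medium with compound added at 24 h, MTT read at 96 h. EC50: HCVcc-infected Huh7.5 cells treated for 72 h, HCV RNA by qRT-PCR normalised to GAPDH. Serial 1:5 dilutions in eight steps, Reed & Muench calculation, means ± SD of three independent experiments.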

[13] = Half life in beagle dog at 15 mg/kg, po measured after 0.08 to 72 hrs post dose by LC-MS/MS analysis; format: ADME, organism-based, Canis lupus familiaris; details: in vivo; procedure, shortened: as §1
Hepatitis C virus [14] = test: Antiviral activity against HCV GS4.3 infected in human Huh7.5 cells assessed as reduction in viral replication at 1 uM simultaneously treated with viral infection for 15 mins to 2 hrs and measured after 72 hrs by In-Cell Western assay; format: functional, organism-based; details: Hepacivirus hominis
Procedure, shortened: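 Huh7.5 cells infected with HCV while incubated with compound, either for 4 h across a concentration series or at 1.0 µM for varied times down to 15 min. Supernatant then replaced with fresh medium. Intracellular Core protein measured by In-Cell Western at 72 h.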

Hepatitis C virus [15] = test: Antiviral activity against HCV genotype 2a pseudoparticle infected in human Huh7.5 cells assessed as reduction in viral replication; format: functional, organism-based; details: Hepacivirus hominis; subtype 2a
Procedure, shortened: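 Genotype 1b or 2a HCV pseudoparticles made by co-transfecting HEK 293T cells with envelope and luciferase-reporter HIV plasmids; input standardized by luciferase. Huh7.5 cells co-incubated with compound and HCVpp for 4 h at 37°C, washed, then luciferase read at 72 h.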

[16] = Clearance in beagle dog at 5 mg/kg, iv measured after 0.08 to 72 hrs post dose by LC-MS/MS analysis; format: ADME, organism-based, Canis lupus familiaris; details: in vivo; procedure, shortened: as §1
[17] = AUC (0 to 72 hrs) in Sprague-Dawley rat at 15 mg/kg, po measured after 0.08 to 72 hrs post dose by LC-MS/MS analysis; format: ADME, organism-based; set-up: dose 15 mg/kg, time < 72 hr, route oral; details: in vivo; procedure, shortened: as §1
Hepatitis C virus [18] = test: Antiviral activity against HCV GS4.3 infected in human Huh7.5 cells assessed as reduction in viral NS3 protein levels at 0.2 to 5 uM incubated for 72 hrs by Western blot assay; format: functional, organism-based; details: Hepacivirus hominis
[19] = Apparent Volume of distribution in Sprague-Dawley rat at 5 mg/kg, iv measured after 0.08 to 72 hrs post dose by LC-MS/MS analysis; format: ADME, organism-based; details: in vivo, read-out: Vz; procedure, shortened: as §1
[20] = Bioavailability in Sprague-Dawley rat at 5 mg/kg, iv measured after 0.08 to 72 hrs post dose by LC-MS/MS analysis; format: ADME, organism-based; details: in vivo; procedure, shortened: as §1
[21] = Drug level in Sprague-Dawley rat at 5 mg/kg, iv measured after 24 hrs post dose by LC-MS/MS analysis; format: ADME, organism-based; details: in vivo, read-out: Drug uptake; procedure, shortened: as §1
[22] = Clearance in Sprague-Dawley rat at 5 mg/kg, iv measured after 0.08 to 72 hrs post dose by LC-MS/MS analysis; format: ADME, organism-based; details: in vivo; procedure, shortened: as §1

CN(C)CCN(C)c1ccc(C#N)c(CN2CCN(c3ccc(Cl)cc3)CC2)c1
EC50 (Hepatitis C virus [1]): 0.0044 µM
CL/F [2]: 200 mL/min/kg
Cmax [3]: 94.5 ng/mL
Activity (Hepatitis C virus [4]): Active
Activity (Hepatitis C virus [5]): Active
EC50 (Coxsackievirus B3): 7.41 µM
Vd [6]: 49.2 L/kg
EC50 (Hepatitis C virus [7]): 0.003 µM
AUC(0-t) at 72 h [8]: 5420 ng·h/mL
MTD at 7 day [9]: > 1000 mg/kg
Vz [10]: 238.11697 L/kg
CC50 [11]: 22.2 µM
selectivity ratio [12]: 671
half-life [13]: 12.7 h
Activity (Hepatitis C virus [14]): Active
Activity (Hepatitis C virus [15]): Dose-dependent effect
clearance [16]: 79.2 mL/min/kg
AUC(0-t) at 72 h [17]: 9590 ng·h/mL
Activity (Hepatitis C virus [18]): inactive
Vd [19]: 20.1 L/kg
bioavailability [20]: 59%
concentration at 24 h [21]: 77 ng/mL
clearance [22]: 18.1 mL/min/kg
